Several values for one entry are separate records, joined by “and”; a condition that tells them apart may be missing. Equal values may be shown once.
Columns and labels:
Format in all cases: toxicity, cell-based
U2OS [1] = assay: Incucyte cell viability with U2OS; details: human, 10 µM, compound concentration 10 uM; further: filed as whole numbers so only -1 and 0 and 1 occur
HEK-293T = assay: Incucyte cell viability with HEK293T; details: human, 10 µM, compound concentration 10 uM; further: filed as whole numbers so only -1 and 0 and 1 occur
Fibroblast = assay: Incucyte cell viability with human fibroblast; details: 10 µM, compound concentration 10 uM; further: filed as whole numbers so only -1 and 0 and 1 occur
U2OS [2] = assay: Multiplex assay against U2OS; details: human
How it was run: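 Cells were classed with CellPathfinder machine-learning gating, first as Hoechst high-intensity objects or normal cells, then (normal cells) as healthy, pyknosed or fragmented nuclei, and finally (pyknosed cells) as mitotic or apoptotic. Staining of live cells at seeding used Hoechst33342, BioTracker Green Microtubule Cytoskeleton Dye, MitoTracker Red and Annexin V Alexa Fluor 680, with imaging on a CQ1 microscope at 37°C and 5% CO2 after compound addition. Tubulin, mitochondrial-mass and membrane-permeability phenotypes are per cents of healthy-nucleus cells.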

[3] = 0 h, replicate number 1, timepoint 0 hours
[4] = 6 h, replicate number 1, timepoint 6 hours
[5] = 12 h, replicate number 1, timepoint 12 hours
[6] = 18 h, replicate number 1, timepoint 18 hours
[7] = 24 h, replicate number 1, timepoint 24 hours
[8] = 12 h, 1 µM, compound concentration 1 uM, replicate 1
[9] = 12 h, 1 µM, compound concentration 1 uM, replicate 2
[10] = 12 h, 10 µM, compound concentration 10 uM, replicate 1
[11] = 12 h, 10 µM, compound concentration 10 uM, replicate 2
[12] = 24 h, 1 µM, compound concentration 1 uM, replicate 1
[13] = 24 h, 1 µM, compound concentration 1 uM, replicate 2
[14] = 24 h, 10 µM, compound concentration 10 uM, replicate 1
[15] = 24 h, 10 µM, compound concentration 10 uM, replicate 2
[16] = 48 h, 1 µM, compound concentration 1 uM, replicate 1
[17] = 48 h, 1 µM, compound concentration 1 uM, replicate 2
[18] = 48 h, 10 µM, compound concentration 10 uM, replicate 1
[19] = 48 h, 10 µM, compound concentration 10 uM, replicate 2

## CS(=O)(=O)N1CCCC(NC(=O)[C@H](CCC2CCCCC2)NC(=O)c2ccc(CNC(=O)c3cnc4ccccn34)cc2)C1 (stereo partly specified) [SR-302]
U2OS [1]; [3]
  Growth Rate: 0
U2OS [1]; [4]
  Growth Rate: 1
U2OS [1]; 6 h, replicate number 2, timepoint 6 hours
  Growth Rate: 0
U2OS [1]; [5]
  Growth Rate: 0
U2OS [1]; [6]
  Growth Rate: 0
U2OS [1]; 18 h, replicate number 2, timepoint 18 hours
  Growth Rate: 1
U2OS [1]; [7]
  Growth Rate: 0
HEK-293T; [3]
  Growth Rate: 0
HEK-293T; [4]
  Growth Rate: 0
HEK-293T; [5]
  Growth Rate: 0
HEK-293T; [6]
  Growth Rate: 0
HEK-293T; [7]
  Growth Rate: 0
Fibroblast; [3]
  Growth Rate: 0
Fibroblast; [4]
  Growth Rate: 1
Fibroblast; [5]
  Growth Rate: 0
Fibroblast; [6]
  Growth Rate: 0
Fibroblast; [7]
  Growth Rate: 0
U2OS [2]; [8]
  Population Apoptotic (%): 41% [middle of 4 runs]
  Population Fragmented Nuclei (%): 2% and 6% and 10% and 5%
  Population Healthy Nuclei (%): 92% and 78% and 82%
  Population Membrane Permeable-Phenotype (%): 12% and 6% and 4%
  Population Mitotic Cells (%): 80% and 39% and 58%
  Population Normal (%): 95% and 97% and 96% and 92%
  Population Pyknosed Nuclei (%): 5% and 10% and 11%
  Population Tubulin-Different-Phenotype (%): 18% and 32% and 29%
  Total Cell Count: 258 [middle of 4 runs]
U2OS [2]; [9]
  Population Fragmented Nuclei (%): 8% and 12%
  Population Healthy Nuclei (%): 90% and 83% and 81% and 76%
  Population Hoechst High Intensity Objects (%): 10% and 6% and 16%
  Population Membrane Permeable-Phenotype (%): 7% [middle of 4 runs]
  Population Mitotic Cells (%): 100% and 60% and 66%
  Population Normal (%): 89% and 93% and 83%
  Population Pyknosed Nuclei (%): 8% [middle of 4 runs]
  Population Tubulin-Different-Phenotype (%): 15% and 17% and 14%
  Total Cell Count: 84 [middle of 4 runs]
U2OS [2]; [10]
  Population Apoptotic (%): 56% [middle of 4 runs]
  Population Fragmented Nuclei (%): 11% and 10% and 2%
  Population Healthy Nuclei (%): 70% and 74% and 75% and 94%
  Population Hoechst High Intensity Objects (%): 11% and 5%
  Population Membrane Permeable-Phenotype (%): 13% and 12%
  Population Mitotic Cells (%): 65% [middle of 4 runs]
  Population Normal (%): 88% and 94%
  Total Cell Count: 185 [middle of 4 runs]
U2OS [2]; [11]
  Population Fragmented Nuclei (%): 12% and 9% and 6%
  Population Healthy Nuclei (%): 80% and 83% and 86%
  Population Hoechst High Intensity Objects (%): 7% and 6% and 3%
  Population Membrane Permeable-Phenotype (%): 20% [middle of 4 runs]
  Population Normal (%): 92% and 93% and 96%
  Population Pyknosed Nuclei (%): 7% and 9% and 4%
  Total Cell Count: 92 [middle of 4 runs]
U2OS [2]; [12]
  Population Apoptotic (%): 18% and 31% and 46%
  Population Fragmented Nuclei (%): 3% and 6% and 5% and 8%
  Population Healthy Nuclei (%): 90% and 85% and 87% and 81%
  Population Hoechst High Intensity Objects (%): 1% and 2% and 3%
  Population Membrane Permeable-Phenotype (%): 7% and 6% and 2% and 1%
  Population Mitotic Cells (%): 81% and 68% and 53%
  Population Normal (%): 98% and 97% and 96%
  Population Pyknosed Nuclei (%): 6% and 7% and 10%
  Total Cell Count: 310 [middle of 4 runs]
U2OS [2]; [13]
  Population Fragmented Nuclei (%): 7%
  Population Healthy Nuclei (%): 91% and 84% and 88% and 93%
  Population Membrane Permeable-Phenotype (%): 9% and 8% and 5%
  Population Mitotic Cells (%): 66% and 50% and 85%
  Population Normal (%): 89% and 85% and 95%
  Population Pyknosed Nuclei (%): 1% and 8% and 2%
  Population Tubulin-Different-Phenotype (%): 24% [middle of 4 runs]
  Total Cell Count: 97 [middle of 4 runs]
U2OS [2]; [14]
  Population Apoptotic (%): 62% [middle of 4 runs]
  Population Fragmented Nuclei (%): 10% and 11% and 5%
  Population Healthy Nuclei (%): 72% and 71% and 90%
  Population Hoechst High Intensity Objects (%): 8% and 6% and 1%
  Population Membrane Permeable-Phenotype (%): 11% and 13%
  Population Mitotic Cells (%): 51% [middle of 4 runs]
  Population Normal (%): 91% and 93% and 98%
  Total Cell Count: 265 [middle of 4 runs]
U2OS [2]; [15]
  Population Apoptotic (%): 54% [middle of 4 runs]
  Population Fragmented Nuclei (%): 7% and 1% and 9%
  Population Healthy Nuclei (%): 77% and 82% and 89%
  Population Hoechst High Intensity Objects (%): 11% and 4% and 5%
  Population Membrane Permeable-Phenotype (%): 20% and 16% and 12%
  Population Mitotic Cells (%): 60% [middle of 4 runs]
  Population Normal (%): 88% and 95% and 94%
  Population Pyknosed Nuclei (%): 15% and 13%
  Total Cell Count: 91 [middle of 4 runs]
U2OS [2]; [16]
  Population Apoptotic (%): 40% and 44% and 37%
  Population Fragmented Nuclei (%): 4% and 1% and 2%
  Population Healthy Nuclei (%): 92% and 90%
  Population Hoechst High Intensity Objects (%): 1% and 0%
  Population Membrane Permeable-Phenotype (%): 2%
  Population Mitochondria Different-Phenotype (%): 15% and 9% and 7%
  Population Mitotic Cells (%): 60% and 56% and 62%
  Population Normal (%): 98% and 99%
  Population Pyknosed Nuclei (%): 6% and 5%
  Population Tubulin-Different-Phenotype (%): 40% and 18% and 46%
  Total Cell Count: 466 and 472
U2OS [2]; [17]
  Population Fragmented Nuclei (%): 6% and 3%
  Population Healthy Nuclei (%): 84% and 88% and 91%
  Population Hoechst High Intensity Objects (%): 9% and 2%
  Population Membrane Permeable-Phenotype (%): 7% and 4% and 1%
  Population Mitochondria Different-Phenotype (%): 11% and 5%
  Population Mitotic Cells (%): 44% and 91% and 66%
  Population Normal (%): 90% and 97%
  Population Pyknosed Nuclei (%): 9% and 8%
  Population Tubulin-Different-Phenotype (%): 30% and 26% and 12%
  Total Cell Count: 93 and 189 and 109
U2OS [2]; [18]
  Population Apoptotic (%): 70% and 57%
  Population Fragmented Nuclei (%): 10%
  Population Healthy Nuclei (%): 74% and 73% and 72%
  Population Hoechst High Intensity Objects (%): 8%
  Population Membrane Permeable-Phenotype (%): 7% and 4%
  Population Mitochondria Different-Phenotype (%): 39% and 36% and 30%
  Population Mitotic Cells (%): 29% and 42%
  Population Normal (%): 91%
  Population Pyknosed Nuclei (%): 16% and 17%
  Population Tubulin-Different-Phenotype (%): 40% and 38% and 30%
  Total Cell Count: 243 and 658 and 261
U2OS [2]; [19]
  Population Apoptotic (%): 76% and 46% and 90%
  Population Fragmented Nuclei (%): 9% and 6% and 8%
  Population Healthy Nuclei (%): 75% and 79% and 80%
  Population Hoechst High Intensity Objects (%): 7% and 5% and 1%
  Population Membrane Permeable-Phenotype (%): 20% and 16%
  Population Mitochondria Different-Phenotype (%): 59% and 41% and 44%
  Population Normal (%): 92% and 94% and 98%
  Population Pyknosed Nuclei (%): 15% and 13% and 10%
  Population Tubulin-Different-Phenotype (%): 48% and 33% and 39%
  Total Cell Count: 146 and 92 and 114

Reference: ChEMBL document CHEMBL4689842, “EUbOPEN Chemogenomics Library wave 1” (2021)
